Columns and labels:
Format in all cases: functional
RXF 393 [1] = assay: Cytotoxicity against human RXF393 cells assessed as cell growth at 100 nM after 48 hrs by sulforhodamine B assay; conditions: RXF 393, 48 h, read-out: Activity
PC-3 = assay: Cytotoxicity against human PC3 cells assessed as cell growth at 10 uM after 48 hrs by sulforhodamine B assay; conditions: PC-3, 48 h, read-out: Activity
CCRF-CEM = assay: Cytotoxicity against human CCRF-CEM cells assessed as cell growth at 10 uM; conditions: read-out: Activity
In short: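 Single-dose NCI-60 screen at 10 µM. Cells were grown in RPMI 1640 with 5% FBS and 2 mM L-glutamine, then treated for 48 h at 37 °C. Protein was measured by SRB staining with absorbance at 515 nm. Percentage growth was recorded, and inhibition percentage was calculated as 100 minus growth percentage.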

[2] = Cytotoxicity against human […] cells assessed as cell growth at 10 uM; conditions: read-out: Activity
In short: (§1)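 NCI-60 screen: cells grown in RPMI 1640 with 5% FBS and 2 mM L-glutamine, plated at 5000–40,000 cells/well according to doubling time, and preincubated 24 h at 37 °C, 5% CO2. The single 10 µM dose (DMSO stock) was added, then incubated 48 h. Cells were TCA-fixed and stained with 0.4% SRB, read at 515 nm, and growth % calculated against time-zero and control plates.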

HCC 2998 [3] = assay: Cytotoxicity against human HCC2998 cells assessed as cell growth at 100 nM after 48 hrs by sulforhodamine B assay; conditions: HCC 2998, 48 h, read-out: Activity
UO-31 = assay: Cytotoxicity against human UO31 cells assessed as cell growth at 10 uM after 48 hrs by sulforhodamine B assay; conditions: UO-31, 48 h, read-out: Activity
MCF7 [4] = assay: Growth inhibition of human MCF7 cells after 48 hrs by sulforhodamine B assay; conditions: MCF7, 48 h
In short: (§2)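 NCI 60-cell screen, five-dose mode. Cells grown in RPMI 1640 with 5% FBS and 2 mM L-glutamine and plated at 5000-40,000 cells/well according to doubling time. After 24 h preincubation, a Tz plate was TCA-fixed. Five concentrations (10-fold or 1/2 log dilutions) were applied for 48 h at 37 °C. SRB staining read at 515 nm. IC50 taken from [(Ti-Tz)/(C-Tz)]×100 = 50.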

MDA-MB-435 = assay: Cytotoxicity against human MDA-MB-435 cells assessed as cell growth at 0.01 uM after 48 hrs by sulforhodamine B assay; conditions: MDA-MB-435, 48 h, read-out: Activity
NCI-H226 [5] = assay: Cytotoxicity against human NCI-H226 cells assessed as cell growth at 1 uM after 48 hrs by sulforhodamine B assay; conditions: NCI-H226, 48 h, read-out: Activity
SR [6] = assay: Cytotoxicity against human SR cells assessed as cell growth at 0.01 uM after 48 hrs by sulforhodamine B assay; conditions: read-out: Activity
RXF 393 [7] = assay: Cytotoxicity against human RXF393 cells assessed as cell growth at 10 uM after 48 hrs by sulforhodamine B assay; conditions: RXF 393, 48 h, read-out: Activity
HCC 2998 [8] = assay: Cytotoxicity against human HCC2998 cells assessed as cell growth at 1 uM after 48 hrs by sulforhodamine B assay; conditions: HCC 2998, 48 h, read-out: Activity
CAKI-1 = assay: Cytotoxicity against human Caki1 cells assessed as cell growth at 1 uM after 48 hrs by sulforhodamine B assay; conditions: CAKI-1, 48 h, read-out: Activity
SR [9] = assay: Cytotoxicity against human SR cells assessed as cell growth at 0.001 uM after 48 hrs by sulforhodamine B assay; conditions: read-out: Activity
SK-MEL-28 [10] = assay: Cytotoxicity against human SK-MEL-28 cells assessed as cell growth at 1 uM after 48 hrs by sulforhodamine B assay; conditions: SK-MEL-28, 48 h, read-out: Activity
MCF7 [11] = assay: Cytotoxicity against human MCF7 cells assessed as cell growth at 1 uM after 48 hrs by sulforhodamine B assay; conditions: MCF7, 48 h, read-out: Activity
SK-MEL-5 = assay: Cytotoxicity against human SK-MEL-5 cells assessed as cell growth at 1 uM after 48 hrs by sulforhodamine B assay; conditions: SK-MEL-5, 48 h, read-out: Activity
DU-145 = assay: Cytotoxicity against human DU145 cells assessed as cell growth at 0.01 uM after 48 hrs by sulforhodamine B assay; conditions: DU-145, 48 h, read-out: Activity
HCC 2998 [12] = assay: Growth inhibition of human HCC2998 cells after 48 hrs by sulforhodamine B assay; conditions: HCC 2998, 48 h; in short: as §2
786-0 = assay: Cytotoxicity against human 786-0 cells assessed as cell growth at 10 uM after 48 hrs by sulforhodamine B assay; conditions: 786-0, 48 h, read-out: Activity
MCF7 [13] = assay: Cytotoxicity against human MCF7 cells assessed as cell growth at 10 uM after 48 hrs by sulforhodamine B assay; conditions: MCF7, 48 h, read-out: Activity
ACHN = assay: Cytotoxicity against human ACHN cells assessed as cell growth at 0.01 uM after 48 hrs by sulforhodamine B assay; conditions: read-out: Activity
MCF7 [14] = assay: Cytotoxicity against human MCF7 cells assessed as cell growth at 100 nM after 48 hrs by sulforhodamine B assay; conditions: MCF7, 48 h, read-out: Activity
RXF 393 [15] = assay: Cytotoxicity against human RXF393 cells assessed as cell growth at 0.001 uM after 48 hrs by sulforhodamine B assay; conditions: RXF 393, 48 h, read-out: Activity
[16] = Cytotoxicity against human […] cells assessed as cell growth at 10 uM after 48 hrs by sulforhodamine B assay; conditions: read-out: Activity
KM12 = assay: Cytotoxicity against human KM12 cells assessed as cell growth at 10 uM; conditions: read-out: Activity; in short: as §1
HCT-116 = assay: Cytotoxicity against human HCT116 cells assessed as cell growth at 100 nM after 48 hrs by sulforhodamine B assay; conditions: HCT-116, 48 h, read-out: Activity
NCI-H226 [17] = assay: Cytotoxicity against human NCI-H226 cells assessed as cell growth at 0.01 uM after 48 hrs by sulforhodamine B assay; conditions: NCI-H226, 48 h, read-out: Activity
SK-MEL-28 [18] = assay: Cytotoxicity against human SK-MEL-28 cells assessed as cell growth at 10 uM after 48 hrs by sulforhodamine B assay; conditions: SK-MEL-28, 48 h, read-out: Activity
RXF 393 [19] = assay: Growth inhibition of human RXF393 cells after 48 hrs by sulforhodamine B assay; conditions: RXF 393, 48 h; in short: as §2
SF-295 = assay: Cytotoxicity against human SF295 cells assessed as cell growth at 100 nM after 48 hrs by sulforhodamine B assay; conditions: SF-295, 48 h, read-out: Activity
RXF 393 [20] = assay: Cytotoxicity against human RXF393 cells assessed as cell growth at 1 uM after 48 hrs by sulforhodamine B assay; conditions: RXF 393, 48 h, read-out: Activity
MCF7 [21] = assay: Cytotoxicity against human MCF7 cells assessed as cell growth at 0.001 uM after 48 hrs by sulforhodamine B assay; conditions: MCF7, 48 h, read-out: Activity
NCI-H226 [22] = assay: Cytotoxicity against human NCI-H226 cells assessed as cell growth at 10 uM after 48 hrs by sulforhodamine B assay; conditions: NCI-H226, 48 h, read-out: Activity
SK-MEL-28 [23] = assay: Growth inhibition of human SK-MEL-28 cells after 48 hrs by sulforhodamine B assay; conditions: SK-MEL-28, 48 h; in short: as §2
[24] = read-out: LC50 (the source's name)

SMILES: Cc1cc(O)cc(-c2nn(CC#N)cc2-c2ccnc(-c3ccc(N(C)C)cc3)c2)c1
- growth at 0.1 µM (RXF 393 [1]): 120%
- growth at 10 µM (PC-3): -9%
- growth at 10 µM (CCRF-CEM): 40.3%
- growth at 10 µM [2]: 41.6%
- growth at 0.1 µM (HCC 2998 [3]): 87%
- growth at 10 µM (UO-31): -19%
- GI50 (MCF7 [4]): 0.975 µM
- LC50 (MCF7 [4]): 69.9 µM
- TGI (MCF7 [4]): 13.9 µM
- growth at 0.01 µM (MDA-MB-435): 91%
- growth at 1 µM (NCI-H226 [5]): 19%
- growth at 0.01 µM (SR [6]): 93%
- growth at 10 µM (RXF 393 [7]): -46%
- growth at 1 µM (HCC 2998 [8]): 13%
- growth at 1 µM (CAKI-1): 9%
- growth at 0.001 µM (SR [9]): 93%
- growth at 1 µM (SK-MEL-28 [10]): 32%
- growth at 1 µM (MCF7 [11]): 10%
- growth at 1 µM (SK-MEL-5): -26%
- growth at 0.01 µM (DU-145): 97%
- GI50 (HCC 2998 [12]): 3.19 µM
- TGI (HCC 2998 [12]): 13.2 µM
- CC50 (HCC 2998 [12]; [24]): 37.2 µM
- growth at 10 µM (786-0): -49%
- growth at 10 µM (MCF7 [13]): -61%
- growth at 0.01 µM (ACHN): 82%
- growth at 0.1 µM (MCF7 [14]): 50%
- growth at 0.001 µM (RXF 393 [15]): 100%
- growth at 10 µM [16]: -28%
- growth at 10 µM (KM12): 27.3%
- growth at 0.1 µM (HCT-116): 87%
- growth at 0.01 µM (NCI-H226 [17]): 94%
- growth at 10 µM (SK-MEL-28 [18]): -31%
- GI50 (RXF 393 [19]): 2.87 µM
- LC50 (concentration killing 50% of the starting cells) (RXF 393 [19]): > 100 µM
- TGI (RXF 393 [19]): 61.4 µM
- growth at 0.1 µM (SF-295): 78%
- growth at 1 µM (RXF 393 [20]): -32%
- growth at 0.001 µM (MCF7 [21]): 97%
- growth at 10 µM (NCI-H226 [22]): -38%
- GI50 (SK-MEL-28 [23]): 5.22 µM
- TGI (SK-MEL-28 [23]): 32.4 µM
- CC50 (SK-MEL-28 [23]; [24]): > 100 µM
